In ChEMBL document CHEMBL4732250, “Investigations on substituted (2-aminothiazol-5-yl)(imidazo[1,2-a]pyridin-3-yl)methanones for the treatment of Alzheimer's disease” (Bioorg Med Chem, 2021) one finds inhibition in vivo and Activity data, which are given here for ten compounds.

Structures are written as SMILES. Calls of active or inactive are those of the source. The calls are words filed in the database; no cut-off is given here.

Series [1] concerns Rattus norvegicus. The experiment in a line: Antiinflammatory activity in Sprague-Dawley rat chronic model of formalin-induced paw edema assessed as inhibition of rat paw edema at 50 mg/kg, po pre treated for 1 hr followed by formalin-stimulation and measured after 4 days by plethysmometeric method relative to control. In kind it is functional. Particulars: 96 h, time 4 day. Summed up: (§1)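 Chronic paw edema. Oral pre-dose in 0.2% agar; after 1 h, 0.1 mL 2% formalin in saline injected into the left hind sub-plantar paw, repeated on 5 consecutive days. Paw volume by plethysmometer. % inhibition of edema size relative to disease control, days 1–5. n = 6, mean ± SEM, one-way ANOVA with Tukey's test.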

The nature of series [2]: Toxicity in AlCl3-induced Sprague-Dawley rat assessed as intestine lesion at 50 mg/kg, po after 28 days by H and E staining based microscopic method. Type of series: organism-based. The settings on record: in vivo, 672 h, time 28 day. Summed up:
(§2)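 Gastrointestinal damage in AlCl3-model rats, 28 days of oral dosing. Stomach and intestines were washed in cold PBS 0.01 M pH 7.4 and fixed 24 h in 10% neutral buffered formalin. After a 70% ethanol wash, haemorrhagic damage was measured by digital vernier caliper for the lesion index. HE-stained sections examined microscopically.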

For series [3], the system named is Rattus norvegicus. Put plainly: Antiinflammatory activity in Sprague-Dawley rat acute model of carrageenan-induced paw edema assessed as inhibition of rat paw edema at 50 mg/kg, po pre treated for 1 hr followed by carrageenan-stimulation and measured after 3 hrs by plethysmometeric method relative to control. The settings on record: time 4 hrs. In kind it is functional. Summed up: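 SD rats of either sex, 150–200 g, n = 6, dosed orally in 0.2% agar suspension. After 1 h, 0.1 mL 1% carrageenan in saline injected into the left hind sub-plantar paw. Paw volume measured by mercury plethysmometer before and 3 h after injection. % edema inhibition calculated. Mean ± SEM.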

Series [4] relates to Rattus norvegicus. Put plainly: Antiinflammatory activity in Sprague-Dawley rat chronic model of formalin-induced paw edema assessed as inhibition of rat paw edema at 50 mg/kg, po pre treated for 1 hr followed by formalin-stimulation and measured after 1 day by plethysmometeric method relative to control. Type of series: functional. Particulars: 24 h. Put shortly:
as §1

Series [5] can be described thus: Toxicity in AlCl3-induced Sprague-Dawley rat assessed as reduction in HGB level at 50 mg/kg, po after 28 days by automated haematology analyser. The settings on record: in vivo, 672 h, time 28 day. Type of series: organism-based. Summed up:
(§3)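 On day 29 of the AlCl3 model (28 days of oral dosing), blood was drawn from the retro-orbital sinus under isoflurane into heparinized tubes. Haemoglobin and haematocrit were measured on a haematology analyser.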

In series [6] the test system is Rattus norvegicus. Put plainly: Antialzheimer activity against AlCl3-induced Sprague-Dawley rat assessed as change in brain SODactivity at 50 mg/kg, po after 28 days. In kind it is functional, organism-based. Particulars: time 28.0 day. Summed up:
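Brain SOD activity. Rats were dosed orally for 28 days in 0.2% agar suspension, each followed by AlCl3 4.2 mg/kg i.p. Brains were taken on day 29, washed in saline and homogenized in chilled 50 mM Tris pH 8.2. Triton X-100 treatment at 4 °C, 30 min, then centrifugation. Pyrogallol was added and A420 read at 0 and 9 min, per gram fresh tissue. n = 6.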

The test system of series [7] is Rattus norvegicus. Put plainly: Antiinflammatory activity in Sprague-Dawley rat chronic model of formalin-induced paw edema assessed as inhibition of rat paw edema at 50 mg/kg, po pre treated for 1 hr followed by formalin-stimulation and measured after 5 day by plethysmometeric method relative to control. In kind it is functional. The settings on record: 120 h. Summed up:
as §1

Series [8] deals with Rattus norvegicus. Put plainly: Antialzheimer activity against AlCl3-induced Sprague-Dawley rat assessed as reduction in plaque formation in the cortex region at 50 mg/kg, po after 28 days by congo red staining based microscopic method. In kind it is functional, organism-based. The settings on record: time 28.0 day. Summed up:
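Cortical amyloid plaques in Congo red-stained brain sections viewed at 100X. Rats had 28 days of oral dosing in 0.2% agar plus AlCl3 4.2 mg/kg i.p.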

In series [9] the test system is Rattus norvegicus. The experiment in a line: Antialzheimer activity against AlCl3-induced Sprague-Dawley rat assessed as improved in spatial working memory at 50 mg/kg, po for 7 to 28 days by elevated plus maze test. Type of series: functional, organism-based. The settings on record: time 7-28 day.
Series [10] has as its system Rattus norvegicus. Put plainly: Antiinflammatory activity in Sprague-Dawley rat chronic model of formalin-induced paw edema assessed as inhibition of rat paw edema at 50 mg/kg, po pre treated for 1 hr followed by formalin-stimulation and measured after 3 days by plethysmometeric method relative to control. Type of series: functional. The settings on record: 72 h, time 3 day. Summed up: as §1

Series [11] in a line: Toxicity in AlCl3-induced Sprague-Dawley rat assessed as stomach lesion at 50 mg/kg, po after 28 days by H and E staining based microscopic method. In kind it is organism-based. The settings on record: in vivo, 672 h, time 28 day. Summed up: as §2
The nature of series [12]: Toxicity in AlCl3-induced Sprague-Dawley rat assessed as reduction in serum albumin level at 50 mg/kg, po after 28 days by automated analyser. In kind it is organism-based. The settings on record: in vivo, 672 h, time 28 day. Put shortly: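 Under isoflurane, retro-orbital blood was collected into non-heparinized tubes after the 28-day AlCl3 model with oral dosing. Serum % albumin and total protein were measured on an automated clinical chemistry analyser.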

Series [13] is described as follows: Toxicity in AlCl3-induced Sprague-Dawley rat assessed as focal erosions in stomach at 50 mg/kg, po after 28 days by H and E staining based microscopic method. In kind it is organism-based. The settings on record: in vivo, 672 h, time 28 day. Put shortly: as §2
Series [14] has as its system Rattus norvegicus. The experiment in a line: Antiinflammatory activity in Sprague-Dawley rat chronic model of formalin-induced paw edema assessed as inhibition of rat paw edema at 50 mg/kg, po pre treated for 1 hr followed by formalin-stimulation and measured after 2 days by plethysmometeric method relative to control. Type of series: functional. The settings on record: 48 h, time 2 day. Summed up: as §1

The test system of series [15] is Rattus norvegicus. The experiment in a line: Antialzheimer activity against AlCl3-induced Sprague-Dawley rat assessed as reduction in hippocampal neuronal degeneration at 50 mg/kg, po after 28 days by H and E staining based microscopic method. Type of series: functional, organism-based. The settings on record: time 28.0 day. Put shortly:
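Hippocampal neuronal degeneration. After 28 days of oral dosing in 0.2% agar with daily AlCl3 4.2 mg/kg i.p., brain sections were HE-stained and hippocampal regions examined at 100X.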

In series [16] the test system is Rattus norvegicus. Put plainly: Antialzheimer activity against AlCl3-induced Sprague-Dawley rat assessed as improved in learning memory by measuring suppression of CAR at 50 mg/kg, po for 7 to 28 days by pole test. In kind it is functional, organism-based. Particulars: time 7-28 day. Put shortly: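 Cook's pole-climbing apparatus used for conditioned avoidance response with foot shock, in acquisition and test sessions. Rats received oral dosing in 0.2% agar plus AlCl3 4.2 mg/kg i.p. daily for 28 days. CAR was recorded on days 7, 14, 21 and 28. n = 6 per group.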

Series [17] in a line: Toxicity in AlCl3-induced Sprague-Dawley rat assessed as focal erosions in intestine at 50 mg/kg, po after 28 days by H and E staining based microscopic method. Particulars: in vivo, 672 h, time 28 day. Type of series: organism-based. Summed up: as §2
The subject of series [18] is Rattus norvegicus. The experiment in a line: Antialzheimer activity against AlCl3-induced Sprague-Dawley rat assessed as reduction in brain LPO activity at 50 mg/kg, po after 28 days by UV-VIS spectrophotometric method. Particulars: time 28.0 day. Type of series: functional, organism-based. Summed up: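 Brain LPO as MDA by the TBA reaction. AlCl3 model: oral dosing in 0.2% agar for 28 days plus AlCl3 4.2 mg/kg i.p. daily. Day-29 brains were homogenized in HBSS pH 7.4 and the pellet resuspended. Reaction with SDS, acetic acid pH 3.5 and TBA at 95 °C for 1 h, then n-butanol:pyridine extraction. Read at 532 nm, extinction coefficient applied, per gram organ. n = 6.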

The test system of series [19] is Rattus norvegicus. The experiment in a line: Antialzheimer activity against AlCl3-induced Sprague-Dawley rat assessed as improved in working memory at 50 mg/kg, po for 7 to 28 days by Y maze test. Type of series: functional, organism-based. Particulars: time 7-28 day. Summed up:
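Y-maze: rats trained for 5 consecutive days. Arm entries recorded; SAP = total entries minus two; % alteration = actual ÷ maximum alteration × 100. Assessed on days 7, 14, 21 and 28 of daily oral dosing in 0.2% agar plus AlCl3 4.2 mg/kg i.p. n = 6, two-way ANOVA with Tukey's test.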

Series [20] is described as follows: Toxicity in AlCl3-induced Sprague-Dawley rat assessed as reduction in HCT level at 50 mg/kg, po after 28 days by automated haematology analyser. Type of series: organism-based. The settings on record: in vivo, 672 h, time 28 day. Put shortly:
as §3

The inhibition in vivo is the change of the read-out against control, counted positive when it falls. For the compound `Cc1ccn2c(C(=O)c3sc(N)nc3N(C)C)cnc2c1`, the inhibition in vivo at 50 mg/kg in [1] is 60%; in series [3], 85%; in series [4] it was 58%; in [7] it was 63%; in [10] it was 65%; in series [14] it was 67%. Further, the Activity entry in series [2], in series [5], in [11], in series [12], in series [13] and in series [17] was “Non-Toxic” each time. Moreover, in series [20], the Activity entry is recorded as “Non-Toxic”. Moreover, the outcome in [6], in [8], in series [9], in [15], in series [16] and in [18] was Active. The outcome in series [19] was Active.
As to `Cc1ccc2ncc(C(=O)c3sc(N)nc3N(C)C)n2c1`, in series [3], the inhibition in vivo at 50 mg/kg amounted to 23%.
As for `CN(C)c1nc(N)sc1C(=O)c1cnc2ccccn12`, the inhibition in vivo at 50 mg/kg in [3] amounted to 32%.
On to `Cc1nc(N)sc1C(=O)c1cnc2ccccn12`, for which the inhibition in vivo at 50 mg/kg in series [3] came out at 53%.
The same measure, in the same setting: the result for `Nc1ncc(C(=O)c2cnc3ccccn23)s1` reads 33%; that for `Cc1nc(N)sc1C(=O)c1cnc2c(C)cccn12`, 45%; that for `Cc1cccn2c(C(=O)c3sc(N)nc3-c3ccccc3)cnc12`, 20%.
The same measure, in the same setting: the result for `Cc1cccn2c(C(=O)c3cnc(N)s3)cnc12` reads 31%.
In the case of `Cc1ccn2c(C(=O)c3sc(N)nc3-c3ccccc3)cnc2c1`, the inhibition in vivo at 50 mg/kg in series [3] stood at 26%.
The same measure, in the same setting: the result for `Cc1ccc2ncc(C(=O)c3sc(N)nc3C)n2c1` reads 33%.
